From ChEMBL document CHEMBL5357069, “Development of a GC-376 Based Peptidomimetic PROTAC as a Degrader of 3-Chymotrypsin-like Protease of SARS-CoV-2” (ACS Med Chem Lett, 2024) come the findings set out here.

The source made the active and inactive calls. The rule behind the calls is not given here. Where only a bound is given, the exact number is not on record here.

Data set [1] deals with Replicase polyprotein 1ab (Severe acute respiratory syndrome coronavirus 2, UniProt P0DTD1). As to the kind of experiment: Inhibition of N-terminal 6xHis-tagged SARS-CoV-2 3CLPro expressed in Escherichia coli BL21(DE3) using Hi-lyte Fluor-488-ESATLQSGLRKAK-(QXL-520)-NH2 as substrate preincubated for 10 mins followed by substrate addition measured for 30 mins by fluorometric assay.

Data set [2] has as its target Replicase polyprotein 1ab (Severe acute respiratory syndrome coronavirus 2) (UniProt P0DTD1). As to the kind of experiment: Binding affinity to monomeric form of SARS-CoV-2 3CLPro assessed as change in chemical shift by NMR spectroscopy.
Data set [3] has the same target. As to the kind of experiment: Binding affinity to dimeric form of SARS-CoV-2 3CLPro assessed as change in chemical shift by NMR spectroscopy. The method in brief: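 Solution NMR titration of dimeric 3CLPro with the ligand up to a 1:1 protein:ligand molar ratio, following loss of free-protein signals and appearance of adduct signals.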
Data set [4] has the same target. Kind of data set: Binding affinity to SARS-CoV-2 3CLPro assessed as covalent complex formation by MALDI TOF mass spectrometry.
Data set [5] has the same target. Kind of data set: Reversible binding affinity to SARS-CoV-2 3CLPro using fluorogenic substrate assessed as covalent complex formation preincubated for 30 mins followed by substrate addition by MALDI TOF mass spectrometry. In short, it runs like this:
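Reversibility by dilution: enzyme incubated 30 min with or without large compound excess, then diluted 100-fold into buffer with fluorogenic substrate; initial velocities from progress curves compared against compound-free enzyme.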

Data set [6] deals with T1, Protein cereblon/Replicase polyprotein 1ab (Severe acute respiratory syndrome coronavirus 2) (UniProt Q96SW2+P0DTD1). Kind of data set: PROTAC activity at CRBN/C-terminal HA epitope-tagged SARS-CoV-2 3CLPro transfected in human HeLa cells assessed as degradation of 3CLPro upto 80 uM by immunoblot analysis. It is filed as cell-based. The method in brief:
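HeLa cells stably expressing C-terminally HA-tagged 3CLPro (lentiviral, puromycin-selected) treated 24 h at a range of concentrations; lysates immunoblotted, 3CLPro normalized to actin.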

Data set [7] addresses T1, Protein cereblon/Replicase polyprotein 1ab (Severe acute respiratory syndrome coronavirus 2). Kind of data set: PROTAC activity at CRBN/C-terminal HA epitope-tagged SARS-CoV-2 3CLPro transfected in human HeLa cells assessed as degradation of 3CLPro at 80 uM incubated upto 48 hrs by immunoblot analysis. It is filed as cell-based. The method in brief: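 Time course in HeLa cells stably expressing C-terminally HA-tagged 3CLPro (lentiviral transduction, puromycin selection), treated at 80 μM; whole-cell extracts immunoblotted, 3CLPro band normalized to actin.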
On the technique in general: A western blot detects proteins with antibodies after separation by electrophoresis.

In a further data set the test system is HeLa. As to the kind of experiment: Cytotoxicity against human HeLa cells assessed as cell viability upto 80 uM incubated for 72 hrs by MTT assay. It counts as toxicity, cell-based. In short, it runs like this:
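HeLa cells exposed to compound for 72 h at a series of concentrations; viability read by MTT assay.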

Data set [8] has as its target Replicase polyprotein 1ab (Severe acute respiratory syndrome coronavirus 2) (UniProt P0DTD1). As to the kind of experiment: Inhibition of N-terminal 6xHis-tagged SARS-CoV-2 3CLPro expressed in Escherichia coli BL21(DE3) using Hi-lyte Fluor-488-ESATLQSGLRKAK-(QXL-520)-NH2 as substrate at 100 uM preincubated for 10 mins followed by substrate addition measured for 30 mins by fluorometric assay relative to control. As to conditions: time 40.0 min.

Data set [9] has the same target. As to the kind of experiment: Inhibition of N-terminal 6xHis-tagged SARS-CoV-2 3CLPro expressed in Escherichia coli BL21(DE3) using Hi-lyte Fluor-488-ESATLQSGLRKAK-(QXL-520)-NH2 as substrate at 10 uM preincubated for 10 mins followed by substrate addition measured for 30 mins by fluorometric assay relative to control. As to conditions: time 40.0 min.

Usually IC50 stands for the point on the concentration scale where inhibition reaches its midpoint. A low value points to greater potency. The term inhibition denotes the percentage by which the read-out fell short of the control. A low value points to little suppression.

As for `CC(C)C[C@H](NC(=O)OCc1ccccc1)C(=O)N[C@H](/C=C/C(=O)N1CCN(CC2CCN(c3cc4c(cc3F)C(=O)N(C3CCC(=O)NC3=O)C4=O)CC2)CC1)C[C@@H]1CCNC1=O` (stereo partly drawn), in [1], inhibition was half-maximal at 21.2 µM (IC50). The outcome in data set [2] was inactive. The outcome in data set [3], in data set [4], in [5], in data set [6] and in data set [7] was Active. In addition, the Activity entry in the data set with HeLa is “Non-Toxic”.

The compound `COC(=O)/C=C/[C@H](C[C@@H]1CCNC1=O)NC(=O)[C@H](CC(C)C)NC(=O)OCc1ccccc1` gave an IC50 in data set [1] of 1.35 µM. The result in data set [4] was Active.

Turning to `COC(=O)/C=C/[C@H](C[C@@H]1CCNC1=O)NC(=O)[C@H](Cc1ccccc1)NC(=O)[C@@H](NC(=O)CCC(=O)N1CCN(C(=O)C2CCN(c3cccc4c3C(=O)N(C3CCC(=O)NC3=O)C4=O)CC2)CC1)C(C)C` (stereo partly drawn), in data set [1], the IC50 was more than 100 µM. Further, the inhibition came out at 64% in [8] and 0% in data set [9].
